Measurements reported in ChEMBL document CHEMBL1155883, “5-Alkyl-6-benzyl-2-(2-oxo-2-phenylethylsulfanyl)pyrimidin-4(3H)-ones, a series of anti-HIV-1 agents of the dihydro-alkoxy-benzyl-oxopyrimidine family with peculiar structure-activity relationship profile” (J Med Chem, 2008).
pEC50: −log10 of the molar value.

Experiments:
[1] = system: Human immunodeficiency virus 1; test: Antiviral activity against HIV1 NL4-3 in human MT4 cells assessed as inhibition of virus-induced cytopathogenicity by MTT assay; format: functional, organism-based; conditions: Human immunodeficiency virus 1, NL4-3, MT4
Method in brief: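 MT-4 lymphoid cells infected with wild-type HIV-1 NL4-3 in the presence of a range of compound concentrations. Viable cells were counted by MTT colorimetric read-out at day 5 post-infection. EC50 is the concentration giving 50% protection from virus-induced cytopathic effect. Means ± SD from at least two or three experiments.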

[2] = Selectivity index, ratio of CC50 for human MT4 cells to EC50 for HIV1 NL4-3; format: toxicity, cell-based; conditions: read-out: Ratio CC50/EC50
Method in brief: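 Computed as CC50/EC50. CC50 comes from MTT viability of mock-infected MT-4 cells and EC50 from MTT protection of NL4-3-infected MT-4 cells, both read at day 5.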

[3] = Cytotoxicity against human MT4 cells by MTT assay; format: cell-based
Method in brief: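 Mock-infected MT-4 cells were exposed to a range of compound concentrations. Viability was read by MTT at day 5. CC50 is the concentration that kills 50% of uninfected cells. The top concentration was limited by compound precipitation in culture medium. Means ± SD from at least two or three experiments.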

[4] = system: Human immunodeficiency virus 1; test: Resistance index, ratio of ID50 for reverse transcriptase K103N mutant to IC50 for wild-type HIV1 sreverse transcriptase
Method in brief: (§1)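 Recombinant wt and K103N, L100I or Y181I HIV-1 RT (>95% pure), 2-4 nM. RNA-dependent DNA polymerase assay on 0.5 µg poly(rA)/oligo(dT) 10:1 (0.3 µM 3'-OH ends) with 10 µM [3H]-dTTP and 8% final DMSO. Aliquots taken every 2 min. Inhibitor range 0.2-5× ID50, fitted to a noncompetitive model. Fold resistance is mutant ID50 divided by wt ID50.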

[5] = system: Human immunodeficiency virus 1; test: Resistance index, ratio of ID50 for reverse transcriptase Y181I mutant to IC50 for wild-type HIV1 reverse transcriptase; method in brief: as §1
[6] = system: Human immunodeficiency virus type 1 reverse transcriptase (Human immunodeficiency virus 1), Q72547 [L100I]
[7] = system: Human immunodeficiency virus type 1 reverse transcriptase (Human immunodeficiency virus 1), Q72547 [K103N]
[8] = system: Human immunodeficiency virus 1; test: Antiviral activity against HIV1 isolates with reverse transcriptase K103N mutation in human MT4 cells assessed as inhibition of virus-induced cytopathogenicity by MTT assay; format: functional, organism-based; conditions: Human immunodeficiency virus 1, MT4
Method in brief: (§2)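 MT-4 lymphoid cells infected with HIV-1 carrying RT K103N, Y181C or Y188L, in the presence of different drug concentrations. Viable cells counted at day 5 postinfection by MTT colorimetric assay. EC50 is the concentration that inhibits 50% of the HIV-induced cytopathic effect.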

[9] = system: Human immunodeficiency virus type 1 reverse transcriptase (Human immunodeficiency virus 1), Q72547 [Y181I]
[10] = system: Human immunodeficiency virus 1; test: Antiviral activity against HIV1 isolates with reverse transcriptase Y181C mutation in human MT4 cells assessed as inhibition of virus-induced cytopathogenicity by MTT assay; format: functional, organism-based; conditions: Human immunodeficiency virus 1, MT4; method in brief: as §2
[11] = system: Human immunodeficiency virus 1; test: Resistance index, ratio of EC50 for drug-resistant HIV1 isolate with reverse transcriptase Y181C mutation to EC50 for wild type HIV1 NL4-3; format: functional
Method in brief: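 Fold resistance is the EC50 against the K103N, Y181C or Y188L mutant strain divided by the EC50 against wt NL4-3. Each EC50 is from MT-4 cells infected in the presence of different drug concentrations, with viability read by MTT at day 5 postinfection.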

[12] = target: Human immunodeficiency virus type 1 reverse transcriptase (Human immunodeficiency virus 1) (UniProt Q72547)
[13] = system: Human immunodeficiency virus 1; test: Antiviral activity against HIV1 isolates with reverse transcriptase Y188L mutation in human MT4 cells assessed as inhibition of virus-induced cytopathogenicity by MTT assay; format: functional, organism-based; conditions: Human immunodeficiency virus 1, MT4; method in brief: as §2
[14] = system: Human immunodeficiency virus 1; test: Resistance index, ratio of ID50 for reverse transcriptase L100I mutant to IC50 for wild-type HIV1 reverse transcriptase; method in brief: as §1

Row | Structure (SMILES) | pEC50 [1] | selectivity ratio [2] | CC50 [3] | Ratio [4] | Ratio [5] | ID50 [6] | ID50 [7] | pEC50 [8] | ID50 [9] | pEC50 [10] | Ratio EC50 [11] | ID50 [12] | pEC50 [13] | Ratio [14]
1 | O=c1cc(Cc2c(F)cccc2F)nc(SCc2c(F)cccc2F)[nH]1 | 6.00 | > 66 | > 66 µM |  |  |  |  |  |  |  |  |  |  | 
2 | Cc1c(Cc2c(F)cccc2F)nc(SCc2ccccc2)[nH]c1=O | 6.89 | > 538 | > 70 µM |  |  |  |  |  |  |  |  |  |  | 
3 | Cc1ccc(CSc2nc(Cc3c(F)cccc3F)c(C)c(=O)[nH]2)c(C)c1 | 6.40 | > 162 | > 65 µM |  |  |  |  |  |  |  |  |  |  | 
4 | O=c1cc(Cc2c(F)cccc2F)nc(SCc2ccccc2)[nH]1 | 7.00 | > 730 | > 73 µM |  |  |  |  |  |  |  |  |  |  | 
5 | O=C(CSc1nc(Cc2c(F)cccc2Cl)cc(=O)[nH]1)c1ccc(F)cc1 | 6.54 | > 210 | > 61 µM | 22 | 10 | > 40 µM | 20.7 µM | < 4.21 | 9.2 µM | 4.86 | 48 | 0.93 µM | < 4.21 | 
6 | COc1ccc(C(=O)CSc2nc(Cc3cccc4ccccc34)c(C(C)C)c(=O)[nH]2)cc1 | 7.52 | 6770 | 203 µM |  |  |  |  |  |  |  |  |  |  | 
7 | CC(C)c1c(Cc2c(Cl)cccc2Cl)nc(SCC(=O)c2ccc(F)cc2)[nH]c1=O | 7.19 | > 844 | > 54 µM |  | 1530 |  |  | < 4.27 | 30.6 µM | < 4.27 |  | 0.02 µM | < 4.27 | 
8 | O=C(CSc1nc(Cc2c(F)cccc2Cl)cc(=O)[nH]1)c1ccccc1 | 5.90 | > 10 | > 13 µM | 1000 | 200 | 1.5 µM | 2 µM | < 4.89 | 0.4 µM | < 4.89 |  | 0.002 µM | < 4.89 | 750
9 | Cc1c(Cc2c(Cl)cccc2Cl)nc(SCC(=O)c2ccc(F)cc2)[nH]c1=O | 7.34 | > 1240 | > 57 µM |  | 4 | 10.7 µM | > 40 µM | < 4.24 | 0.8 µM | < 4.24 |  | 0.19 µM | < 4.24 | 56
10 | CC(C)Sc1nc(Cc2c(F)cccc2F)cc(=O)[nH]1 | 7.77 | > 4940 | > 84 µM |  |  |  |  |  |  |  |  |  |  | 
11 | COc1ccc(C(=O)CSc2nc(Cc3c(F)cccc3Cl)c(C(C)C)c(=O)[nH]2)cc1 | 9.00 | > 11000 | > 11 µM |  |  | > 40 µM | > 40 µM | < 4.96 | > 40 µM | 6.80 | 160 | 0.0007 µM | < 4.96 | 
12 | O=C(CSc1nc(Cc2c(F)cccc2F)cc(=O)[nH]1)c1ccccc1 | 6.00 | > 67 | > 67 µM |  |  |  |  |  |  |  |  |  |  | 
13 | O=C(CSc1nc(Cc2c(F)cccc2F)cc(=O)[nH]1)c1ccc([N+](=O)[O-])cc1 | 5.08 | > 3 | 22 µM |  |  |  |  |  |  |  |  |  |  | 
14 | Cc1c(Cc2c(F)cccc2F)nc(SCc2ccncc2)[nH]c1=O | 7.22 | > 1170 | > 70 µM |  |  |  |  |  |  |  |  |  |  | 
15 | O=c1cc(Cc2c(F)cccc2F)nc(SCCCc2ccccc2)[nH]1 | 6.70 | 160 | 32 µM |  |  |  |  |  |  |  |  |  |  | 
16 | COc1ccc(C(=O)CSc2nc(Cc3c(Cl)cccc3Cl)c(C(C)C)c(=O)[nH]2)cc1 | 9.40 | > 35000 | > 14 µM |  | 1220 | > 40 µM | > 40 µM | < 4.85 | 17.1 µM | 6.64 | 575 | 0.014 µM | < 4.85 | 
